Rows were chosen to be rich in hits. Some 3.5% of all compounds tested hit in one or more screens of this group.
MrgX1 agonist = human MrgX1 receptor agonism, primary screen | Q96LB2 | MrgX1-HEK293 cells, Fluo-4 calcium fluorescence, agonist mode; active compounds read high | B-score at 10 µM | 310,000 compounds, 0.44% hits | AID 588627;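 active = calcium response B-score plate-corrected fluorescence ratio at least 3 library SD, with starting fluorescence B-score inside 5 SD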
Target sequence (Q96LB2 whole entry, looked up): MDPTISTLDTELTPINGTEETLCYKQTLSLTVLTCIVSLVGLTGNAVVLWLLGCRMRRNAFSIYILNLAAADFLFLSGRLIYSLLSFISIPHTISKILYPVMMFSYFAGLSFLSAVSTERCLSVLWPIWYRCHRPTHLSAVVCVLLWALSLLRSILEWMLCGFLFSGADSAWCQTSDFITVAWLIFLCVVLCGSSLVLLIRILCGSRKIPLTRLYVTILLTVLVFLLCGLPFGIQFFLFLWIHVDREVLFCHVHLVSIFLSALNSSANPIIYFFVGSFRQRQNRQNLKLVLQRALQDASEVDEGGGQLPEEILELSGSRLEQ
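times = overnight plating, then 30 min 37 °C plus 30 min room-temperature dye loading | assay system = stable human MrgX1 HEK293 cell line | input = fifteen thousand cells per well | signal = kinetic calcium dye fluorescence, Fluo-4 NW | dosing = compound delivered in addition one of three | read-out = B-scored fluorescence response ratio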
RGS4 block = human RGS4 inhibition | P49798 | HEK293 M3R/RGS4 inducible, Fluo-4 calcium flux; active compounds read high; triggered by carbachol at its EC20 | B-score at 10 µM | 310,000 compounds, 0.45% hits;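 active = B-score, a plate-corrected calcium signal, over three deviations above library mean, with baseline fluorescence within five deviations of library mean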;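 note: RGS4 expression induced by doxycycline in cells with stable M3 receptor; B-score is computed from the integrated fluorescence ratio over baseline after carbachol; higher B-score means a larger calcium signal and so more RGS4 inhibition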
Target sequence (P49798 whole entry, looked up): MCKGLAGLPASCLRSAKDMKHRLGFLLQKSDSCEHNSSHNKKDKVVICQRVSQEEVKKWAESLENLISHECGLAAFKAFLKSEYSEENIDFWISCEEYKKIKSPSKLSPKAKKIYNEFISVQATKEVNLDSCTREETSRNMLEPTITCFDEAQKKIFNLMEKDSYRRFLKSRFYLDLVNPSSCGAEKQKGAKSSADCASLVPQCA
RGS4 act = potentiators or activators of RGS4; 310,000 compounds, 0.92% hits; B-score at 10 µM; HEK293 M3R/inducible RGS4, carbachol calcium flux Fluo4; active compounds read low; AID 463111;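 active = B-score of the integrated calcium signal more than 4 SD below the library mean, with starting fluorescence not abnormally high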;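 note: negative B-score means reduced calcium response which marks RGS4 activation or potentiation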
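System: HEK293 FlpIn-TREx cells, stable M3R, doxycycline-inducible RGS4. Timing: overnight RGS4 induction, 30 min dye load 37 °C, 20 min compound RT. Also added: carbachol, ECmax concentration. Measured by: Fluo4 fluorescence kinetic imaging of calcium. Evaluation: integrated calcium ratio converted to B score.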
MrgX1 allo act = human MrgX1 positive allosteric modulation, primary screen; MrgX1-HEK293, Fluo-4 calcium flux, FDSS; active compounds read high; AID 588675; B-score at 10 µM; Q96LB2; 310,000 compounds, 0.63% hits;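 active = plate-corrected calcium response at least 3 library SD above typical, normal starting fluorescence, not activating the receptor alone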;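 note: compound read alongside a low EC10 to EC30 dose of BAM8-22 agonist; peak minus trough fluorescence over baseline measured at the second addition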
MrgX1 antagonist = blocks BAM8-22 activation of human MrgX1 receptor. Q96LB2. MRGX1-HEK293 calcium flux, Fluo-4, BAM8-22 antagonism; active compounds read low. B-score at 10 µM. 310,000 compounds, 1.3% hits. AID 588676;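 active = calcium-response B-score plate-corrected more than 3 library SD below zero, starting fluorescence within 5 deviations, no agonist response on first addition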;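 note: peak minus trough fluorescence over baseline after final BAM8-22 challenge near maximal dose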
MrgX1 allo conf = reconfirmed allosteric activator of human MrgX1 receptor | shares compounds with MrgX1 allo act | MrgX1-HEK293, Fluo-4 calcium fluorescence, FDSS | activation (ratio percentage), % at 10 µM | 1,200 compounds, 13% hits;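 active = ratio at least 3 SD above the weak peptide control, stable starting fluorescence, no direct agonism earlier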;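 note: compound followed by low BAM8-22 agonist challenge near EC20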
HEK293 Ca flux = MrgX1 antagonist counter-screen hit in parental HEK293 cells; shares compounds with MrgX1 antagonist; Fluo-4 calcium fluorescence, FDSS; fluorescence ratio F(max-min)/F0 at 10 µM; 4,000 compounds, 2% hits; AID 624111;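 active = duplicate-averaged calcium fluorescence ratio at least three times the standard deviation of buffer wells, a nonspecific response in parental cells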
HEK293 Ca counter = MrgX1 allosteric activator counter-screen hit in parental HEK293 cells. shares compounds with MrgX1 antagonist. parental HEK293 calcium flux, Fluo-4 fluorescence ratio; active compounds read high. fluorescence ratio F(max-min)/F0 at 10 µM. 4,000 compounds, 0.4% hits. AID 624114;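 active = calcium fluorescence ratio, averaged over duplicates, at least 3 SD of the buffer-well ratio, meaning a nonspecific response in receptor-free cells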;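 note: untransfected parental HEK293 lacking MrgX1 used as counterscreen for MrgX1 allosteric activators; fluorescence change taken during the second addition on a kinetic imager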
HEK293 Ca cntr2 = MrgX1 activator counter-screen hit in parental HEK293 cells | 4,000 compounds, 8.7% hits | fluorescence ratio F(max-min)/F0 at 10 µM | shares compounds with MrgX1 antagonist | Fluo-4 calcium fluorescence (FDSS); active compounds read high;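 active = calcium fluorescence ratio at least three times the spread of buffer wells, meaning a non-specific response in parental cells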
The depositor's hits bear a star; i = inactive; . = no result given.

SMILES	MrgX1 agonist	RGS4 block	RGS4 act	MrgX1 allo act	MrgX1 antagonist	MrgX1 allo conf	HEK293 Ca flux	HEK293 Ca counter	HEK293 Ca cntr2
CC(CCc1ccc(O)cc1)N1CCC(Oc2ccc(C(=O)N3CCCC3)cc2)CC1 (stereo not drawn)	i	i	i	i	i	.	.	.	.
O=C(COc1ccc(NC(=O)c2cccs2)cc1)c1ccc(F)cc1	i	i	i	i	i	.	.	.	.
O=c1oc2ccccc2cc1-c1cn2cccnc2n1	i	i	i	i	i	.	.	.	.
CCOC(=O)Cc1csc(NC(=O)COc2ccccc2OC)n1	i	i	i	12.4*	i	i	i	i	i
CC1CCCN(c2nc3c(c(=O)n(C)c(=O)n3C)n2Cc2ccccc2)C1 (stereo not drawn)	i	i	i	7.09*	i	i	i	i	i
O=S(=O)(Cc1ccccc1)Nc1ccccc1	i	i	i	i	i	.	.	.	.
CC(SCc1ccccc1)C(=O)Nc1ccccc1Br (stereo not drawn)	i	i	i	6.47*	i	i	i	i	i
CC(CCc1ccc(O)cc1)NC1c2ccccc2-c2ccccc21 (stereo not drawn)	i	i	i	7.1*	i	i	i	i	i
O=C(NCc1ccccn1)C1CCN(Cc2cnn(-c3ccccc3)c2-n2cccc2)CC1	i	i	i	i	i	.	.	.	.
O=c1c2c(nc3cc(-c4ccc(Cl)cc4)[nH]n13)CCS2	i	i	i	i	i	.	.	.	.
CC12CCC(=O)N1C(C(=O)OCc1c(Cl)cccc1Cl)CS2 (stereo not drawn)	i	i	i	6.55*	i	i	i	i	i
CCC(=O)N(Cc1cc2cc(C)c(C)cc2[nH]c1=O)C1CCCCC1	i	i	i	7.63*	i	i	i	i	i
COc1ccc(NC(=S)N(CCN2CCCCC2)Cc2ccco2)cc1	i	i	i	10.3*	i	i	i	i	i
CCOC(=O)Cc1csc(NC(=S)NC(=O)c2ccc(Cl)cc2)n1	i	i	i	6.96*	i	i	i	i	i
O=C(CCC(=O)N(CC(=O)NC1CCCC1)Cc1ccc(F)cc1)Nc1nccs1	i	i	i	i	i	.	.	.	.
COc1ccc2[nH]cc(C(=O)CCl)c2c1	i	i	i	21.5*	i	i	i	i	i
Cc1ccc(S(=O)(=O)N(C)C)cc1NC(=S)N1CCc2ccccc21	i	i	i	11.4*	i	i	i	i	i
Cc1ccccc1C(=O)Nc1cc(NC(=O)c2ccccc2C)cc(C(=O)O)c1	i	i	i	i	i	.	.	.	.
CN(C)S(=O)(=O)c1ccc(Cl)c(NC(=O)COC(=O)CN2C(=O)C3CCCCC3C2=O)c1 (stereo not drawn)	i	i	i	8.99*	i	i	i	i	i
CCCOC(=O)Cn1cnc2scc(-c3ccc(C)cc3)c2c1=O	i	i	i	i	i	.	.	.	.
O=C(NCC1CCCO1)/C(=C/c1ccccc1)NC(=O)c1ccccc1 (stereo not drawn)	i	i	i	i	i	.	.	.	.
CCOC(=O)c1cccc(NC(=O)CCc2ccccc2)c1	i	i	i	8.08*	i	i	i	i	i
COCCn1c(=S)[nH]c2cc(C(=O)N3CCCC(C)C3)ccc2c1=O (stereo not drawn)	i	i	i	i	i	.	.	.	.
O=C(c1cc(COc2ccc(F)cc2Cl)on1)N1CC[C@@H]2CCCC[C@H]2C1	i	i	i	i	i	.	.	.	.
CC1CCN(C(=O)CSc2nc(N)c(NC(=O)c3ccccc3)c(=O)[nH]2)CC1	i	i	i	i	i	.	.	.	.
SMILES	MrgX1 agonist	RGS4 block	RGS4 act	MrgX1 allo act	MrgX1 antagonist	MrgX1 allo conf	HEK293 Ca flux	HEK293 Ca counter	HEK293 Ca cntr2
CCc1[nH]nc2c1C(c1ccc(C)o1)C(C#N)=C(N)O2 (stereo not drawn)	i	i	i	7.59*	i	i	i	i	i
CCOc1cc(C(=O)OCC(=O)N(C)c2ccccc2)cc(OCC)c1OCC	i	i	i	i	i	.	.	.	.
Cc1ccc(NC2=C(Cl)C(=O)OC2OC(=O)c2ccc(C)cc2)cc1 (stereo not drawn)	i	i	i	8.58*	i	i	i	i	i
CCCN(C(=O)c1c(CC)noc1C)c1c(N)n(Cc2ccccc2)c(=O)[nH]c1=O	i	i	i	i	i	.	.	.	.
CC(=O)Cc1nsc(NC(=O)c2ccc(-c3cccc(Cl)c3)o2)n1	i	i	i	12.9*	i	14.9%*	i	i	i
O=C(CC1Sc2ccccc2NC1=O)OC(C(=O)NCCc1ccccc1)c1cccnc1 (stereo not drawn)	i	i	i	8.54*	i	i	i	i	i
CNc1nc(C)nc(-n2nc(C)cc2C)n1	i	i	i	i	i	.	.	.	.
CC1CCc2nc3ccccc3c(C(=O)OCC(=O)N3CCc4ccccc43)c2C1 (stereo not drawn)	i	i	i	i	i	.	.	.	.
CC(=O)Nc1nc(Cn2nnc(-c3ccc4c(c3)OCO4)n2)nc(N(C)C)n1	i	i	i	i	i	.	.	.	.
CN(C)CCN(C(=O)c1ccc(C(=O)c2ccccc2)cc1)c1nc2cc3c(cc2s1)OCO3	i	i	i	i	i	.	.	.	.
CC(=O)/C(=C(/O)c1ccccc1)c1nc2ccccc2[nH]1	i	i	i	11.8*	i	i	i	i	i
CC1(C)CC2CC(C)(CN2CC(O)c2ccccc2)C1 (stereo not drawn)	i	i	i	i	i	.	.	.	.
Cc1cccc(C)c1NC(=O)CN1CCc2ccccc2C1	i	i	i	i	i	.	.	.	.
O=C(COc1ccc(Br)cc1Cl)c1ccc[nH]1	i	i	i	9.68*	i	i	i	i	i
CCC(C)NC(=O)c1cc(Sc2nnc(C)s2)nc2ccccc12 (stereo not drawn)	i	i	i	i	i	.	.	.	.
Cc1cc(=O)oc2c(C)c(OCC(=O)N3CCN(c4cccc(Cl)c4)CC3)ccc12	i	i	i	i	i	.	.	.	.
CCc1c(C)sc(NC(=O)Cc2ccccc2OC)c1C(=O)N1CCOCC1	i	i	i	i	i	.	.	.	.

Screening data from PubChem BioAssay.
